Test results as given in ChEMBL document CHEMBL4765236, “Insights into the Antimicrobial Activity and Cytotoxicity of Engineered α-Helical Peptide Amphiphiles” (J Med Chem, 2016).
Activity calls are given as the source filed them. The calls are words filed in the database; no cut-off is given here.

Key:
Escherichia coli [1] = assay: Antibacterial activity against Escherichia coli O157:H7 CICC 21530 assessed as bacterial growth inhibition incubated for 18 to 24 hrs by microtiter broth dilution method; assay type: functional; settings: time 18-24 hrs
Method in brief: (§1)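 Log-phase bacteria grown at 37 °C in MHB, diluted to 10^5 CFU/mL, mixed 1:1 with serial peptide dilutions (peptide diluted in 0.01% acetic acid, 0.2% BSA); 37 °C for 18-24 h. MIC read by OD492 as lowest concentration giving no growth; mean of 3-5 independent experiments.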

Escherichia coli [2] = assay: Antibacterial activity against Escherichia coli ATCC 25922 assessed as bacterial growth inhibition incubated for 18 to 24 hrs by microtiter broth dilution method; assay type: functional; settings: time 18-24 hrs
Method in brief: (§2)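 Log-phase cells (grown overnight at 37 °C, subcultured in MHB) diluted to 10^5 CFU/mL in MHB and mixed 1:1 with serial peptide dilutions prepared in 0.01% acetic acid/0.2% BSA. Incubated 37 °C for 18-24 h. MIC is the lowest concentration giving no growth by OD492. Reported as the average of 3-5 independent experiments.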

Salmonella paratyphi = assay: Antibacterial activity against Salmonella paratyphi A CICC 20501 assessed as bacterial growth inhibition incubated for 18 to 24 hrs by microtiter broth dilution method; assay type: functional, Salmonella enterica subsp. enterica serovar Paratyphi A; settings: Salmonella enterica, time 18-24 hrs; method in brief: as §1
Shigella flexneri = assay: Antibacterial activity against Shigella flexneri CMCC 51571 assessed as bacterial growth inhibition incubated for 18 to 24 hrs by microtiter broth dilution method; assay type: functional; settings: time 18-24 hrs; method in brief: as §2
Salmonella typhimurium = assay: Antibacterial activity against Salmonella typhimurium CMCC 51005 assessed as bacterial growth inhibition incubated for 18 to 24 hrs by microtiter broth dilution method; assay type: functional, Salmonella enterica subsp. enterica serovar Typhimurium; settings: Salmonella enterica, time 18-24 hrs; method in brief: as §2
Salmonella enteritidis = assay: Antibacterial activity against Salmonella enteritidis CICC 21527 assessed as bacterial growth inhibition incubated for 18 to 24 hrs by microtiter broth dilution method; assay type: functional, Salmonella enterica subsp. enterica serovar Enteritidis; settings: Salmonella enterica, time 18-24 hrs; method in brief: as §2
Vibrio parahaemolyticus = assay: Antibacterial activity against Vibrio parahaemolyticus CICC 21617 assessed as bacterial growth inhibition incubated for 18 to 24 hrs by broth dilution method; assay type: functional; settings: time 18-24 hrs; method in brief: as §2
Staphylococcus aureus [3] = assay: Antibacterial activity against Staphylococcus aureus ATCC 29213 assessed as bacterial growth inhibition incubated for 18 to 24 hrs by microtiter broth dilution method; assay type: functional; settings: time 18-24 hrs; method in brief: as §2
Listeria monocytogenes = assay: Antibacterial activity against Listeria monocytogenes CICC 21662 assessed as bacterial growth inhibition incubated for 18 to 24 hrs by microtiter broth dilution method; assay type: functional; settings: time 18-24 hrs; method in brief: as §2
Bacillus cereus = assay: Antibacterial activity against Bacillus cereus CMCC 63301 assessed as bacterial growth inhibition incubated for 18 to 24 hrs by microtiter broth dilution method; assay type: functional; settings: time 18-24 hrs; method in brief: as §2
Micrococcus luteus = assay: Antibacterial activity against Micrococcus luteus CMCC 28001 assessed as bacterial growth inhibition incubated for 18 to 24 hrs by microtiter broth dilution method; assay type: functional; settings: time 18-24 hrs; method in brief: as §2
Bacillus pumilus = assay: Antibacterial activity against Bacillus pumilus CMCC 63202 assessed as bacterial growth inhibition incubated for 18 to 24 hrs by microtiter broth dilution method; assay type: functional; settings: time 18-24 hrs; method in brief: as §2
Staphylococcus aureus [4] = assay: Antibacterial activity against methicillin resistant Staphylococcus aureus ATCC 43300 assessed as bacterial growth inhibition incubated for 18 to 24 hrs by microtiter broth dilution method; assay type: functional; settings: time 18-24 hrs; method in brief: as §1
Candida albicans = assay: Antifungal activity against Candida albicans ATCC 10231 assessed as fungal growth inhibition incubated for 18 to 24 hrs by microtiter broth dilution method; assay type: functional; settings: time 18-24 hrs; method in brief: as §2
Erythrocyte = assay: Hemolytic activity against human red blood cells assessed as concentration required to cause 10% hemoglobin release measured after 1 hr by microplate reader analysis; assay type: ADME, cell-based
Method in brief: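 Fresh heparinized human RBCs washed three times in 10 mM PBS pH 7.4 and resuspended to about 1% (v/v) (5.4 × 10^8 cells/mL). Mixed 1:1 with peptide in PBS for 1 h at 37 °C, then centrifuged. Supernatant hemoglobin read at A540. PBS set as 0% and 0.1% Triton X-100 as 100% hemolysis. MHC is the concentration causing 10% hemolysis.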

[5] = Therapeutic index, ratio of MHC10 for human RBC to geometric mean of peptide MIC for Staphylococcus aureus ATCC 29213; assay type: toxicity; settings: human red blood cells (RBC), pooled result: one value given for 9 cell lines, strains, targets or settings, read-out: TI
Method in brief: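 Therapeutic index = MHC (peptide concentration giving 10% hemolysis of human RBCs, 1 h, 37 °C, A540) divided by geometric mean of MICs from broth microdilution (10^5 CFU/mL in MHB, 37 °C, 18-24 h, OD492).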

Escherichia coli [6] = assay: Antibacterial activity against Escherichia coli O157:H7 CICC 21530 assessed as bacterial growth inhibition incubated for 18 to 24 hrs in presence of 150 mM NaCl by microtiter broth dilution method (reference value: 0.85 to > 71.5 uM); assay type: functional; settings: time 18-24 hrs
Escherichia coli [7] = assay: Antibacterial activity against Escherichia coli O157:H7 CICC 21530 assessed as bacterial growth inhibition incubated for 18 to 24 hrs in presence of 4.5 mM KCl by microtiter broth dilution method (reference value: 0.85 to > 71.5 uM); assay type: functional; settings: time 18-24 hrs
Escherichia coli [8] = assay: Antibacterial activity against Escherichia coli O157:H7 CICC 21530 assessed as bacterial growth inhibition incubated for 18 to 24 hrs in presence of 6 mM NH4Cl by microtiter broth dilution method (reference value: 0.85 to > 71.5 uM); assay type: functional; settings: time 18-24 hrs
Escherichia coli [9] = assay: Antibacterial activity against Escherichia coli O157:H7 CICC 21530 assessed as bacterial growth inhibition incubated for 18 to 24 hrs in presence of 4 mM FeCl3 by microtiter broth dilution method (reference value: 0.85 to > 71.5 uM); assay type: functional; settings: time 18-24 hrs
RAW264.7 = assay: Antiinflammatory activity against mouse RAW264.7 cells assessed as inhibition of LPS-induced TNF-alpha production at 0.5 to 64 uM measured after 24 hrs by […] ELISA; assay type: functional, cell-based; settings: dose 0.5-64 µM
Method in brief: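 RAW264.7 cells plated at 1-2 × 10^5 cells/mL and stimulated with 500 ng/mL LPS with or without peptide (0.5-64 µM) for 24 h at 37 °C. Controls were untreated cells and LPS alone. TNF-α in the supernatant measured by ELISA. NO measured by Griess reagent (1% sulfanilamide, 0.1% naphthylethylenediamine, 5% phosphoric acid).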

HepG2 = assay: Cytotoxicity against human HepG2 cells assessed as reduction in cell viability incubated for 24 hrs by MTT assay; assay type: functional, cell-based
Method in brief: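 HepG2 survival measured by MTT assay over a peptide range of 0.25-64 µM.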

Staphylococcus aureus [10] = assay: Antibacterial activity against Staphylococcus aureus ATCC 29213 assessed as bacterial growth inhibition incubated for 18 to 24 hrs in presence of 4.5 mM KCl by microtiter broth dilution method (reference value: 0.43 to > 71.5 uM); assay type: functional; settings: time 18-24 hrs
Staphylococcus aureus [11] = assay: Antibacterial activity against Staphylococcus aureus ATCC 29213 assessed as bacterial growth inhibition incubated for 18 to 24 hrs in presence of 1 mM MgCl2 by microtiter broth dilution method (reference value: 0.43 to > 71.5 uM); assay type: functional; settings: time 18-24 hrs
Staphylococcus aureus [12] = assay: Antibacterial activity against Staphylococcus aureus ATCC 29213 assessed as bacterial growth inhibition incubated for 18 to 24 hrs in presence of […] by microtiter broth dilution method (reference value: 0.43 to > 71.5 uM); assay type: functional; settings: time 18-24 hrs
Escherichia coli [13] = assay: Bactericidal activity against Escherichia coli O157:H7 CICC 21530 assessed as bacterial killing at 1 times MIC by time kill assay; assay type: functional, organism-based; settings: time 1085.0 min, TDE = time-dependent effect

Row | Substance | MIC (Escherichia coli [1]) | MIC (Escherichia coli [2]) | MIC (Salmonella paratyphi) | MIC (Shigella flexneri) | MIC (Salmonella typhimurium) | MIC (Salmonella enteritidis) | MIC (Vibrio parahaemolyticus) | MIC (Staphylococcus aureus [3]) | MIC (Listeria monocytogenes) | MIC (Bacillus cereus) | MIC (Micrococcus luteus) | MIC (Bacillus pumilus) | MIC (Staphylococcus aureus [4]) | MIC (Candida albicans) | MHC10 (Erythrocyte) | selectivity ratio [5] | MIC (Escherichia coli [6]) | MIC (Escherichia coli [7]) | MIC (Escherichia coli [8]) | MIC (Escherichia coli [9]) | also measured
1 | H-WLRAFRRLVRRLARGLRR-NH2 | 0.85 µM | 1.7 µM | 0.43 µM | 0.43 µM | 6.81 µM | 6.81 µM | 1.7 µM | 0.43 µM | 0.21 µM | 0.85 µM | 0.43 µM | 0.85 µM | 0.85 µM | 3.4 µM | 27.22 µM | 59.1 | 3.4 µM | 0.85 µM | 0.85 µM | 6.81 µM | Activity (RAW264.7): Active; Activity (HepG2): Dose-dependent effect; IC50 (HepG2; HepG2, 24 h): 32 µM; MIC (Staphylococcus aureus [10]): 0.21 µM; MIC (Staphylococcus aureus [11]): 0.21 µM; MIC (Staphylococcus aureus [12]): 55 µM; Activity (Escherichia coli [13]): Tde
2 | H-WLRAFRRLVRRLARLLRR-NH2 | 3.32 µM | 13.3 µM | 6.65 µM | 1.66 µM | > 53.2 µM | > 53.2 µM | 6.65 µM | 6.65 µM | 3.32 µM | 53.2 µM | 13.3 µM | 26.6 µM | 3.32 µM | 26.6 µM | 53.18 µM | 5.88 | > 53.2 µM | 1.66 µM | > 53.2 µM | > 53.2 µM | Activity (RAW264.7): Active; Activity (HepG2): Dose-dependent effect; MIC (Staphylococcus aureus [10]): 1.66 µM; MIC (Staphylococcus aureus [11]): 0.83 µM; MIC (Staphylococcus aureus [12]): > 53.2 µM; Activity (Escherichia coli [13]): Tde
